# Test results taken from ChEMBL document CHEMBL1125346, “Guanidinophenyl-substituted enol lactones as selective, mechanism-based inhibitors of trypsin-like serine proteases” (J Med Chem, 1992).
# Assays:
# [1] = biological target: Tissue-type plasminogen activator (Homo sapiens) (UniProt P00750); assay: Substrate binding constant against Tissue plasminogen activator
# How it was run: (§1)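 Competitive substrate assay: lactone (DMSO, final 10% v/v) and chromogenic substrate combined in buffer, enzyme added, absorbance followed to steady state. Turnover-corrected semilog plot gives kobs; I0 vs I0/kobs replot (eq 6) with separately determined Km yields Ki and ka. Where no burst was seen, Ki was estimated from Km(app) replots using 15-s initial velocities. Buffers and substrates as in incubation assay.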
# [2] = biological target: Prothrombin (Homo sapiens) (UniProt P00734); assay: Substrate binding constant against thrombin; how it was run: as §1
# [3] = biological target: Plasminogen (Homo sapiens) (UniProt P00747); assay: Time to reach maximum percent inhibition by the compound was determined against plasmin(625 nM); type: functional
# Chain of Plasminogen (Homo sapiens) (P00747 97-580 limits assumed): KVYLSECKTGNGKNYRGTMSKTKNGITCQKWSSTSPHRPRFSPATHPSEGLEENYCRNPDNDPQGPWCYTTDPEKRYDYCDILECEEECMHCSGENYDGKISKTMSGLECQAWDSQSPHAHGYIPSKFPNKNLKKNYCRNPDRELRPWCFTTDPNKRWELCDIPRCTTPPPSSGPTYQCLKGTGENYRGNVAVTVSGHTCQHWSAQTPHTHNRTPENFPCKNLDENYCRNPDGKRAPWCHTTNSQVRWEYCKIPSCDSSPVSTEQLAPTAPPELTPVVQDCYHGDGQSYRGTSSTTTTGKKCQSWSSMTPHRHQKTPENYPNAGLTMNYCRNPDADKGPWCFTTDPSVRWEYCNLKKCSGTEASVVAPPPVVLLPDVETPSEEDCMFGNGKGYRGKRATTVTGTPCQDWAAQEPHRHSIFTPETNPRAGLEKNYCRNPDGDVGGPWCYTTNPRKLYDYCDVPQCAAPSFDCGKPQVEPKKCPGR
# Chain of Plasminogen (Homo sapiens) (P00747 581-810 limits assumed): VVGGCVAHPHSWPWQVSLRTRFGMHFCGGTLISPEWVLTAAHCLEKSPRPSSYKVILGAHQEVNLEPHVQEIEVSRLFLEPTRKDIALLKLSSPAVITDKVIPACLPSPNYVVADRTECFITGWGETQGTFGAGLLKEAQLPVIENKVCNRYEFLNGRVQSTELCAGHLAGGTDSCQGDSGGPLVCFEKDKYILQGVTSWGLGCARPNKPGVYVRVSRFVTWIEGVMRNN
# How it was run: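 Plasmin plus excess lactone (10% final DMSO) was sampled over 2 h into Ts-Gly-Pro-Lys-pNA (157.4 μM) in 0.05 M phosphate, pH 7.8. The slope at 404 nm, relative to an enzyme-only control, gave residual activity. Minutes needed to reach maximal inhibition were reported.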
# [4] = biological target: Chymotrypsinogen A (Bos taurus) (UniProt P00766); assay: Substrate binding constant against Chymotrypsinogen; how it was run: as §1
# [5] = biological target: T1, Urokinase-type plasminogen activator (Homo sapiens, UniProt P00749); assay: Acylation rate constant against urokinase
# [6] = Ratio of initial inhibitor concentration to initial Plasmin concentration
# How it was run: (§2)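 Ratio I0/E0 of lactone to enzyme in the 2-h incubation assay; lactone added from DMSO stock to buffered enzyme (final 10% DMSO).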
# [7] = biological target: Tissue-type plasminogen activator (Homo sapiens) (UniProt P00750); assay: Time for which maximum percent inhibition persists was determined against Tissue plasminogen activator (19.4 nM); * =no enzyme activity was recovered over 2 h; type: functional
# How it was run: (§3)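 Enzyme incubated with excess lactone added from DMSO stock (final 10% DMSO); aliquots over 2 h diluted into substrate: chymotrypsin Suc-AAPF-pNA 315 µM, pH 7.2, 410 nm; t-PA Spectrozyme t-PA 0.2 mM, Tris-imidazole pH 8.4, 405 nm; HNE MeO-Suc-AAPV-pNA 150 µM, pH 7.4, 410 nm; plasmin Ts-GPK-pNA 157.4 µM, pH 7.8, 404 nm; thrombin Ts-GPR-pNA 75 µM, pH 8.0, 408 nm; trypsin Z-VGR-pNA 155 µM, pH 7.2, 404 nm. Activity given relative to a no-lactone control. Some runs used a 10-min substrate-free delay after dilution. ∞ means no recovery over 2 h.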
# [8] = biological target: T2, Serine protease 1 (Bos taurus) (UniProt P00760); assay: Maximum percent inhibition by the compound was determined against trypsin (14.6 nM); how it was run: as §3
# T2 sequence (whole entry): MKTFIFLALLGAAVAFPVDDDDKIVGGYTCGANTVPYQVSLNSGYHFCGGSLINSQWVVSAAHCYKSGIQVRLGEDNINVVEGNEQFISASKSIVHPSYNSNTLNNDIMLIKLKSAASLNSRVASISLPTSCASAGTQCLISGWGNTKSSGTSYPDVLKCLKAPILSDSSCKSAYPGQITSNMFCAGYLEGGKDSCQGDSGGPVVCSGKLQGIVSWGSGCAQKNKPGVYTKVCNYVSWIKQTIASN
# [9] = biological target: Prothrombin (Homo sapiens) (UniProt P00734); assay: Percent activity regained after N2H4 treatment for thrombin (1.93 nM); type: functional
# [10] = biological target: T3, Neutrophil elastase (Homo sapiens) (UniProt P08246); assay: Maximum percent inhibition persists was determined against human neutrophil elastase HNE 66 nM; how it was run: as §3
# T3 sequence (whole entry): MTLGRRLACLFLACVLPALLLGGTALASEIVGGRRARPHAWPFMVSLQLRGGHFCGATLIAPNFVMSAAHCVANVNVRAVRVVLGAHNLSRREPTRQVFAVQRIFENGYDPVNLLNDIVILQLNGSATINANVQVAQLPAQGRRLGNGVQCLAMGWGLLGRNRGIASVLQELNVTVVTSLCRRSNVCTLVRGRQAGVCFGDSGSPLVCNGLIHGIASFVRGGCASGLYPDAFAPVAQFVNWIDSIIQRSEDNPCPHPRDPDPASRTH
# [11] = Ratio of initial inhibitor concentration to initial Chymotrypsinogen concentration; how it was run: as §2
# [12] = biological target: Chymotrypsinogen A (Bos taurus) (UniProt P00766); assay: Time for which maximum percent inhibition persists was determined against alpha-chymotrypsin (17 nM); * =no enzyme activity was recovered over 2 h; type: functional; how it was run: as §3
# [13] = biological target: Tissue-type plasminogen activator (Homo sapiens) (UniProt P00750); assay: Percent activity regained after N2H4 treatment for Tissue plasminogen activator 19.4 nM); type: functional
# [14] = biological target: Plasminogen (Homo sapiens) (UniProt P00747); assay: Time for which maximum percent inhibition persists was determined against plasmin(625 nM); * =no enzyme activity was recovered over 2 h; type: functional; how it was run: as §3
# [15] = biological target: Chymotrypsinogen A (Bos taurus) (UniProt P00766); assay: Percent activity regained after N2H4 treatment for alpha-chymotrypsin (17 nM); type: functional
# [16] = Ratio of initial inhibitor concentration to initial thrombin concentration; how it was run: as §2
# [17] = Ratio of initial inhibitor concentration to initial HNE concentration; how it was run: as §2
# [18] = biological target: Prothrombin (Homo sapiens) (UniProt P00734); assay: Maximum percent inhibition by the compound was determined against thrombin (1.93 nM); how it was run: as §3
# [19] = biological target: Chymotrypsinogen A (Bos taurus) (UniProt P00766); assay: Time for which maximum percent inhibition by the compound was determined against alpha-chymotrypsin (17 nM); type: functional; how it was run: as §3
# [20] = biological target: Tissue-type plasminogen activator (Homo sapiens) (UniProt P00750); assay: Time to reach maximum percent inhibition by the compound was determined against Tissue plasminogen activator (19.4 nM); type: functional
# How it was run: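 Tissue plasminogen activator was exposed to excess lactone (10% final DMSO). Over 2 h, aliquots were diluted into Spectrozyme t-PA (0.2 mM) in Tris-imidazole, I 0.3, pH 8.4. Hydrolysis at 405 nm gave residual activity relative to an enzyme-only control. The time (min) to reach maximal percent inhibition was recorded.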
# [21] = Ratio of initial inhibitor concentration to initial trypsin concentration; how it was run: as §2
# [22] = biological target: Tissue-type plasminogen activator (Homo sapiens) (UniProt P00750); assay: Maximum percent inhibition by the compound was determined against Tissue plasminogen activator (19.4 nM); how it was run: as §3
# [23] = biological target: Prothrombin (Homo sapiens) (UniProt P00734); assay: Second order rate constant against thrombin; how it was run: as §1
# [24] = biological target: Plasminogen (Homo sapiens) (UniProt P00747); assay: Maximum percent inhibition by the compound was determined against plasmin(625 nM); how it was run: as §3
# [25] = biological target: Prothrombin (Homo sapiens) (UniProt P00734); assay: Acylation rate constant against thrombin; how it was run: as §1
# [26] = biological target: T3, Neutrophil elastase (Homo sapiens); assay: Time for which maximum percent inhibition by the compound was determined against human neutrophil elastase HNE(66 nM); type: functional; how it was run: as §3
# [27] = biological target: Plasminogen (Homo sapiens) (UniProt P00747); assay: Percent activity regained after N2H4 treatment for plasmin(625 nM); type: functional
# [28] = biological target: T2, Serine protease 1 (Bos taurus); assay: Time to reach maximum percent inhibition by the compound was determined against trypsin (14.6 nM); type: functional
# How it was run: (§4)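 Trypsin was incubated with excess lactone added from DMSO stock (10% final DMSO). Aliquots taken over 2 h were diluted into Z-Val-Gly-Arg-pNA (155 μM) in 0.2 M phosphate, pH 7.2, and read at 404 nm. Activity came from the absorbance slope versus a no-lactone control. Reported are minutes to maximal inhibition and minutes it persisted; ∞ means no recovery within 2 h.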
# [29] = biological target: Chymotrypsinogen A (Bos taurus) (UniProt P00766); assay: Second order rate constant against Chymotrypsinogen; how it was run: as §1
# [30] = Ratio of initial inhibitor concentration to initial urokinase concentration; how it was run: as §2
# [31] = biological target: Plasminogen (Homo sapiens) (UniProt P00747); assay: Acylation rate constant against plasmin; how it was run: as §1
# [32] = Ratio of initial inhibitor concentration to initial t-PA concentration; how it was run: as §2
# [33] = biological target: Chymotrypsinogen A (Bos taurus) (UniProt P00766); assay: Maximum percent inhibition persists was determined against Chymotrypsinogen (17 nM); how it was run: as §3
# [34] = biological target: Plasminogen (Homo sapiens) (UniProt P00747); assay: Second order rate constant against plasmin; how it was run: as §1
# [35] = biological target: Prothrombin (Homo sapiens) (UniProt P00734); assay: Time to reach maximum percent inhibition by the compound was determined against thrombin (1.93 nM); type: functional
# How it was run: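 Thrombin was incubated with excess lactone (DMSO, 10% final). Aliquots over 2 h were diluted into Ts-Gly-Pro-Arg-pNA (75 μM) in 0.05 M phosphate, 0.01 M EDTA, 10 g/L PEG 8000, 10 mg/L aprotinin, pH 8.0, and read at 408 nm against a no-lactone control. Time to maximal inhibition was recorded.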
# [36] = biological target: Prothrombin (Homo sapiens) (UniProt P00734); assay: Time for which maximum percent inhibition persists was determined against thrombin (1.93 nM); * =no enzyme activity was recovered over 2 h; type: functional; how it was run: as §3
# [37] = biological target: Plasminogen (Homo sapiens) (UniProt P00747); assay: Substrate binding constant against plasmin; how it was run: as §1
# [38] = biological target: Chymotrypsinogen A (Bos taurus) (UniProt P00766); assay: Acylation rate constant against Chymotrypsinogen; how it was run: as §1
# [39] = biological target: T1, Urokinase-type plasminogen activator
# [40] = biological target: T1, Urokinase-type plasminogen activator; assay: Percent activity regained after N2H4 treatment for Urokinase-type plasminogen activator (300 nM); type: functional
# [41] = biological target: T3, Neutrophil elastase (Homo sapiens); assay: Time for which maximum percent inhibition persists was determined against human neutrophil elastase HNE(66 nM); type: functional; how it was run: as §3
# [42] = biological target: T1, Urokinase-type plasminogen activator; remark: listed apart in the source
# [43] = biological target: T2, Serine protease 1 (Bos taurus); assay: Time for which maximum percent inhibition persists was determined against trypsin (14.6 nM); type: functional; how it was run: as §4
# Chain of Tissue-type plasminogen activator (Homo sapiens) (P00750 36-562 limits assumed): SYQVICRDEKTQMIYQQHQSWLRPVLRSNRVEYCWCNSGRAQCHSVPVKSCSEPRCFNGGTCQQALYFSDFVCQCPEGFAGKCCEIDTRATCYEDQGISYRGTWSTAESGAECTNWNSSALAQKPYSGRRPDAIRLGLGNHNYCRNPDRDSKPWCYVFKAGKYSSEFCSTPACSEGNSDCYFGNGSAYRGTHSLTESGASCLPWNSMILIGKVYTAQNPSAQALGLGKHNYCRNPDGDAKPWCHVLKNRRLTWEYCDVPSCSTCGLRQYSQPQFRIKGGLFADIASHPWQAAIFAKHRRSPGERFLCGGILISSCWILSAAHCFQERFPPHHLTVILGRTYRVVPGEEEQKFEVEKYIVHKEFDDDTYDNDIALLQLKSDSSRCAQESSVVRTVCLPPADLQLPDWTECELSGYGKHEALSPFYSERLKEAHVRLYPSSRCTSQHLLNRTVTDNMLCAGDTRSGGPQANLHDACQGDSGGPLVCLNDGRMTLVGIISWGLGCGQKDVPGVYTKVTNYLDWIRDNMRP
structure (smiles),measurement,setting,value
N=C(N)Nc1ccc(C2CC/C(=C\I)OC2=O)cc1 (stereo not drawn),Ks,[1],0.67 µM
same,Ks,[2],0.93 µM
same,TIME,[3],0 h
same,Ks,[4],2.4 µM
same,Ka,[5],18.6 min⁻¹
same,Ratio,[6],16 Io/Eo
same,TIME,[7],No enzyme activity
same,inhibition,[8],80%
same,Activity,[9],85%
same,inhibition,[10],38%
same,Ratio,[11],118 Io/Eo
same,TIME,[12],No enzyme activity
same,Activity,[13],0%
same,TIME,[14],No enzyme activity
same,Activity,[15],32%
same,Ratio,[16],518 Io/Eo
same,Ratio,[17],36 Io/Eo
same,inhibition,[18],93%
same,TIME,[19],0.25 h
same,TIME,[20],0.25 h
same,Ratio,[21],86 Io/Eo
same,inhibition,[22],48%
same,Rate,[23],14 ka/Ks
same,inhibition,[24],95%
same,Ka,[25],12.9 min⁻¹
same,TIME,[26],0.5 h
same,Activity,[27],14%
same,TIME,[28],0 h
same,Rate,[29],3 ka/Ks
same,Ratio,[30],50 Io/Eo
same,Ka,[31],13.6 min⁻¹
same,Ratio,[32],100 Io/Eo
same,inhibition,[33],78%
same,Rate,[34],453 ka/Ks
same,TIME,[35],0 h
same,TIME,[36],No enzyme activity
same,Ks,[37],0.03 µM
same,Ka,[38],7.22 min⁻¹
same,Rate,[39],117 ka/Ks
same,Activity,[40],0%
same,TIME,[41],1.5 h
same,Ks,[42],0.16 µM
same,TIME,[43],0 h
